Assays:
[1] = target: T1, 17-beta-hydroxysteroid dehydrogenase type 3 (Rattus norvegicus) (UniProt O54939); assay: Inhibition of 17beta-HSD3 in rat testes microsomes using [14C]-4-androstene-3,17-dione as substrate measured based on 18% of initial enzyme transformation at 0.1 uM after 2 hrs; conditions: Testis
T1 sequence (whole entry): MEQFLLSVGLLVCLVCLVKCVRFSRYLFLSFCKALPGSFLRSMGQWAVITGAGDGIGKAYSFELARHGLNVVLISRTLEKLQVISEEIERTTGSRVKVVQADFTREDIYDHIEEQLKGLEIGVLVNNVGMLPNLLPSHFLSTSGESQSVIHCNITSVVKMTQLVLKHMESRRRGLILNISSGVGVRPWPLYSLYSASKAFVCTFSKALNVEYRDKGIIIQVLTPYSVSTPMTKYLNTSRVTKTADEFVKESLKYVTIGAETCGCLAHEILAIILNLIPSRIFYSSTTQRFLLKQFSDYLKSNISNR
In short: (§1)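 Rat testis microsomes: homogenate in phosphate/sucrose/EDTA buffer pH 7.5 with protease inhibitors, spun 12,500g, then pellet from 100,000g, at 4 °C. Reaction 2 h at 37 °C in 50 mM sodium phosphate pH 7.4, 20% glycerol, 1 mM EDTA, with NADPH and [14C]-Δ4-dione (50 nM). Inhibitor in DMSO. [14C]-T and substrate identified against reference steroids and quantified. Percent transformation and percent inhibition calculated.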

[2] = target: T1, 17-beta-hydroxysteroid dehydrogenase type 3 (Rattus norvegicus); assay: Inhibition of 17beta-HSD3 in rat testes microsomes using [14C]-4-androstene-3,17-dione as substrate measured based on 18% of initial enzyme transformation at 0.01 uM after 2 hrs; conditions: Testis; in short: as §1
LAPC4 [3] = assay: Androgenic activity in human LAPC4 cells expressing androgen receptor assessed as induction of cell proliferation at 0.1 uM after 3 days by MTS assay relative to control; assay type: functional
In short: (§2)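 LAPC-4 (AR+) cells in RPMI-1640 with 5% dextran-coated charcoal-treated FBS to remove hormones. Triplicate cultures of 10,000 cells preincubated 24 h at 37 °C, 5% CO2. Compounds from 10^-2 M DMSO stock, diluted in medium, added for 3 days (final DMSO 0.05%; vehicle controls). Growth read by MTS. Androgenicity = % proliferation minus basal set at 100%.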

[4] = target: T1, 17-beta-hydroxysteroid dehydrogenase type 3 (Rattus norvegicus); assay: Inhibition of 17beta-HSD3 in rat testes microsomes using [14C]-4-androstene-3,17-dione as substrate measured based on 18% of initial enzyme transformation at 1 uM after 2 hrs; conditions: Testis; in short: as §1
LAPC4 [5] = assay: Androgenic activity in human LAPC4 cells expressing androgen receptor assessed as induction of cell proliferation at 1 uM after 3 days by MTS assay relative to control; assay type: functional; in short: as §2

Structure (SMILES)	inhibition [1] [%]	inhibition [2] [%]	Activity (LAPC4 [3]) [%]	inhibition [4] [%]	Activity (LAPC4 [5]) [%]
C[C@]12CC[C@@]3(C[C@@H]1CC[C@@H]1[C@@H]2CC[C@]2(C)C(=O)CC[C@@H]12)CN(Cc1cccc(C(F)(F)F)c1)CC(=O)O3	54.1	17.7	0	94.2	27
C[C@]12CC[C@@]3(C[C@@H]1CC[C@@H]1[C@@H]2CC[C@]2(C)C(=O)CC[C@@H]12)CN(Cc1ccc2ccccc2c1)CC(=O)O3	88.3	0	22.3	93.2	16.5
C=CCN1CC(=O)O[C@@]2(CC[C@@]3(C)[C@@H](CC[C@@H]4[C@@H]3CC[C@]3(C)C(=O)CC[C@@H]43)C2)C1	48.6	8.4	31	89	11.3
C[C@]12CC[C@@]3(C[C@@H]1CC[C@@H]1[C@@H]2CC[C@]2(C)C(=O)CC[C@@H]12)CN(Cc1ccc(C(F)(F)F)cc1C(F)(F)F)CC(=O)O3	64.1	18.3	0	89.6	27
C[C@]12CC[C@@]3(C[C@@H]1CC[C@@H]1[C@@H]2CC[C@]2(C)C(=O)CC[C@@H]12)CN(Cc1ccc(I)cc1)CC(=O)O3	79	12.2	0.9	95.3	15.9
C[C@]12CC[C@@]3(C[C@@H]1CC[C@@H]1[C@@H]2CC[C@]2(C)C(=O)CC[C@@H]12)CN(Cc1cn(Cc2ccccc2)nn1)CC(=O)O3	42.2	5.1	10	85.3	17.7
C[C@]12CC[C@@]3(C[C@@H]1CC[C@@H]1[C@@H]2CC[C@]2(C)C(=O)CC[C@@H]12)CN(Cc1ccccc1C(F)(F)F)CC(=O)O3	77.9	24.4	0.5	83	36.9
C#CCN1CC(=O)O[C@@]2(CC[C@@]3(C)[C@@H](CC[C@@H]4[C@@H]3CC[C@]3(C)C(=O)CC[C@@H]43)C2)C1	34.1	0.1	20.1	80.7	25.5
C[C@]12CCC(=O)C[C@@H]1CC[C@@H]1[C@@H]2CC[C@]2(C)[C@@H](O)CC[C@@H]12 [STANOLONE]			28.8		51.5
O=C1OC2(CCCCC2)CN(Cc2cn(Cc3ccccc3)nn2)[C@H]1Cc1ccccc1	9.4	0	2.5	13.3	12.4
C[C@]12CC[C@@]3(C[C@@H]1CC[C@@H]1[C@@H]2CC[C@]2(C)C(=O)CC[C@@H]12)CN(Cc1ccc(-c2cccc(C(F)(F)F)c2)cc1)CC(=O)O3	84.8	26.1	13.5	84.9	14.3
C[C@]12CC[C@@]3(C[C@@H]1CC[C@@H]1[C@@H]2CC[C@]2(C)C(=O)CC[C@@H]12)CN(Cc1cc(C(F)(F)F)cc(C(F)(F)F)c1)CC(=O)O3	61.6	15.1	12	94.4	5.9
C[C@]12CC[C@@]3(C[C@@H]1CC[C@@H]1[C@@H]2CC[C@]2(C)C(=O)CC[C@@H]12)CN(Cc1cccc2ccccc12)CC(=O)O3	79.1	12.8	3.8	94.5	9.3
C#CCN1CC2(CCCCC2)OC(=O)[C@@H]1Cc1ccccc1	0	0	11.1	0	0

— ChEMBL document CHEMBL3603811, “Design, chemical synthesis and biological evaluation of 3-spiromorpholinone/3-spirocarbamate androsterone derivatives as inhibitors of 17β-hydroxysteroid dehydrogenase type 3” (Bioorg Med Chem, 2015)
